High-throughput results from PubChem BioAssay.
Dynein cargo inh: dynein cargo transport inhibition | hit rate 0.47% among 220,000 | 3617.4 mouse cells, GR-EGFP nuclear translocation imaging; test concentration mostly 20 µM; stimulated with dexamethasone, 1 µM; active compounds read low | z-score, hits read low | AID 1381;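 active means plate z-score of nuclear minus cytoplasmic receptor signal below a set negative limit, without overly bright fluorescence or cell loss, cut at about -3.5 in these data, passing the limit was not always enough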;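 further: z-score of nuclear minus cytoplasmic ring GR-EGFP intensity difference per well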
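Buffer or medium: tet-free, stripped-serum medium; reagent: dexamethasone at 1.0 µM final, 30 min; incubation: 48 h induction, 1 h compound, 30 min dex at 37 °C; measured by: formaldehyde fixation, Hoechst nuclear stain, 10x automated fluorescence imaging; read-out: nuclear-to-cytoplasmic GR-EGFP distribution per well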
TNF necrop inh: blocks TNF-alpha induced death of Jurkat FADD-/- cells; Jurkat FADD-/- TNF necroptosis rescue, ATP luminescence, 24 h; 0 = TNF only, 100 = no-TNF cells; activation (protection from cell death), % at 10 µM; hit rate 0.068% among 220,000;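 active means activation, meaning protection from cell death, of at least 50% relative to plate controls; inactive means activation below 50%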;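 further: necroptosis triggered by 40 ng/mL TNF-alpha added together with compound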
Autophagy HCS: autophagy modulation, high-content screen; MEF GFP-LC3 puncta imaging; test concentration mostly 10 µM; calls only at 10 µM (by protocol); hit rate 0.98% among 190,000;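 active means percentage of spot-positive cells more than 3 SD above its plate mean, without a fluorescence outlier flag or 80% toxicity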;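 further: spot-positive cell cutoff set from DMSO-treated cells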
Mdm2 ligase inh: inhibitors of human Mdm2 E3 ubiquitin ligase | hit rate 0.11% among 210,000 | AID 1230 | Q00987 | signal enhancement, % at 5 µM | cell-based MDM2 ubiquitination luciferase reporter, 2 h; 0 = plate control, 100 = twice control, blank-subtracted;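 active means signal enhancement of 30% or more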;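 further: luminescence tracks abundance of the self-degrading MDM2-luciferase fusion protein; higher signal means inhibition of MDM2 E3 ligase activity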
Target sequence (Q00987 whole entry, looked up, the tested form may be a part): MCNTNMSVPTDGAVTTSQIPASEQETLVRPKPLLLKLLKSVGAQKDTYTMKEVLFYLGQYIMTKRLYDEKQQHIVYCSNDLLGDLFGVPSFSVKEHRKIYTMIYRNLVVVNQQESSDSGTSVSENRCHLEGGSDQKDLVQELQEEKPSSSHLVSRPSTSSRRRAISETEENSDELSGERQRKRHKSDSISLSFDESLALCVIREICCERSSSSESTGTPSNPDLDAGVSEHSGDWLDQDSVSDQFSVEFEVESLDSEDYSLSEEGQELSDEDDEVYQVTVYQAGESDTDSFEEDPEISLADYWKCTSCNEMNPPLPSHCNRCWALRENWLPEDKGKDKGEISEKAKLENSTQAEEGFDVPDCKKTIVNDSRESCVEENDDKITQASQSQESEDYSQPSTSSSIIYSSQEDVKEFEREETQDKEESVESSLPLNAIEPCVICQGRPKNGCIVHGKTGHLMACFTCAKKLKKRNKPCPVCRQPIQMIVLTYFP
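Buffer or medium: Cells held in DMEM | Assay system: Stable mammalian line carrying autodegrading MDM2–luciferase fusion reporter | Quantity: 2000 cells/well | Times: 4 h settle plus 2 h compound, 37 °C | Doses: One concentration, 5 µM, with 0.2% DMSO | Technique: Luminescence with SteadyLite reagent, 15 min at room temperature | Benchmarks: Plate controls and plate blanks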
L929 necroptosis: blocks zVAD induced death of L929 cells | L929 zVAD necroptosis rescue, ATP luminescence, 24 h; with zVAD 60 µM | viability rescue, % at 10 µM | hit rate 0.38% among 220,000 | AID 1377;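 active means activation, scaled between plate controls, above about 75%, limit read from the data; inactive means activation under that limit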;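 further: 0% = zVAD with DMSO and 100% = DMSO alone without zVAD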
* marks the source's active call; other numbers are inactive results; i = inactive; · = no result shown; + = active, no number. Rows were chosen to be rich in hits. Some 1.8% of all compounds tested hit in one or more screens of this group.

SMILES	Dynein cargo inh	TNF necrop inh	Autophagy HCS	Mdm2 ligase inh	L929 necroptosis
C=CCn1c(SCC2CCCCO2)nc2sc(CC)cc2c1=O (stereo unspecified)	0.704	-0.3	·	·	-0.3
COc1ccc2c(CC(=O)Nc3ccc(OC)nc3)coc2c1	-1.03	0.7	+	1.4	1.4
O=[N+]([O-])c1cccc(/C=C/c2nc(C=Nc3ccc4ccccc4c3)c(O)o2)c1	-0.788	0.2	+	-0.4	-0.3
COc1ccc2oc(=O)c(-c3nnc(NCc4ccco4)s3)cc2c1	0.44	-4.9	+	-12.5	0.1
COCc1cc(C(C)=O)ccc1OCC(=O)Nc1ccc(NC(C)=O)cc1	-0.939	1.4	i	-8.4	0.5
O=C(Nc1ccc(Cl)cn1)c1cc2c(s1)-c1ccccc1OC2	0.595	8.2	·	-10.9	1.4
Cc1nn(Cc2ccccc2)c(Cl)c1C(=O)OCC#N	0.0141	-2.3	i	-2.1	-1.4
CCN(C(=O)CSc1nnc(-c2ccc(Cl)cc2)n1C)C1CCS(=O)(=O)C1 (stereo unspecified)	-1.3	0.4	i	-16.7	0.6
CC(CCCC(C)(C)O)NCc1cn[nH]c1-c1ccc2c(c1)OCO2 (stereo unspecified)	-0.375	0.4	i	3.9	0.2
Cc1ccc(C2(C)NC(=O)N(CC(=O)Nc3cc(C)on3)C2=O)cc1 (stereo unspecified)	-0.304	-1.4	i	-9.1	0.1
Cc1cccc(N/C=C/c2onc(C)c2[N+](=O)[O-])c1	-0.848	0.1	+	7.0	0.1
O=C(CSc1nnnn1-c1ccccc1)N1N=CCC1c1ccccc1 (stereo unspecified)	-0.37	96.8*	i	-7.9	14.3
CC1(C)CC(=O)C(CC2=C(O)CC(C)(C)CC2=O)=C(O)C1	0.706	-0.8	+	-13.0	-0.1
CCN=C1S/C(=C\c2ccc(N3CCOCC3)cc2C)C(=O)N1CC	0.135	-0.7	i	-14.7	1.8
CC(=O)c1sc(N/N=C\c2ccccc2O)nc1C	-0.817	-5.8	i	-9.3	62.1
Cc1ccc(C)c(C(=O)COc2ccc(C)nc2[N+](=O)[O-])c1	-4.27*	-10.5	i	-2.2	0.1
CN(C)C(CNC(=O)c1ccc(S(=O)(=O)N(C)C)cc1)Cc1ccccc1 (stereo unspecified)	-0.546	2.0	+	-14.2	0.1
COC(=O)Nc1ccc(S(=O)(=O)N2CCCC(C(=O)N3CC(C)OC(C)C3)C2)cc1 (stereo unspecified)	0.0635	1.0	i	-13.1	-0.6
Cc1cc(NC(=O)COc2cccc(Oc3ccccc3)c2)no1	-1.24	-2.2	+	-6.5	-0.2
O=C(CN1CCN(c2ccc(O)cc2)CC1)Nc1cc([N+](=O)[O-])ccc1Cl	0.258	0.7	+	-7.9	-0.2
CCOc1cc(/C=C/C(=O)OCC(=O)NC2CCS(=O)(=O)C2)ccc1OCc1ccccc1 (stereo unspecified)	1.25	0.9	i	-7.3	1.7
CC(=O)c1cc2ccc(O)cc2oc1=O	0.244	2.1	·	-9.1	0.1
Cc1ccc(NC2=NC(c3ccc(F)cc3)n3c(nc(C)cc3=O)N2)cc1 (stereo unspecified)	-0.0549	1.9	·	-13.3	0.4
CC(=O)N1CCN(CC(=O)Nc2cc([N+](=O)[O-])ccc2Cl)CC1	-1.1	0.7	i	-4.1	0.4
CCOCCCNC(=O)c1cc(Sc2ccc(C)cc2)nc2ccccc12	-0.356	1.8	i	-11.6	0.8
SMILES	Dynein cargo inh	TNF necrop inh	Autophagy HCS	Mdm2 ligase inh	L929 necroptosis
COc1ccc2nc(NC(=O)CN3CCOCC3)sc2c1	2.98	0.8	i	-11.0	10.9
CNC(=S)/N=C/NOCc1ccc(Cl)cc1Cl	0.58	-9.1	+	-8.2	4.8
Cn1c(C(=O)NCCN2CCN(Cc3ccccc3)CC2)cc2c(=O)n(C)c3ccccc3c21	1.06	-3.2	·	-28.3	2.3
O=C(CSc1ccc(-c2ccco2)nn1)NC1CCCC1	-1.05	1.1	i	32.5*	0.6
CC1CCN(C(=O)CN2C(=O)C(=O)c3ccccc32)CC1	0.75	-0.1	+	-18.7	0.3
CCN(CC)c1ccc(/C=C/C(=O)c2cccnc2)cc1	0.484	-2.9	i	-7.7	-1.3
Cc1cc(C(=O)N[C@H](c2ccccc2)[C@@]2(C)C[C@@H]2[C@@H](C)C(=O)Nc2ccc3ccccc3c2)n(C)n1	-0.737	-0.1	i	·	37.2
O=C(OCCN1C(=O)c2cccc3c(N4CCOCC4)ccc(c23)C1=O)c1cc(Cl)cc(Cl)c1	-1.94	-5.8	+	-11.7	-1.0
COC(=O)c1scc(C)c1NC(=O)Nc1ccccc1	-0.8	-2.1	i	5.6	0.3
CCOc1ccc(-c2nnn(CC(=O)NCc3ccco3)n2)cc1OCC	-0.581	-1.0	i	3.4	-0.1
CC(NCc1cc(Br)ccc1OCC(=O)NCc1ccccc1)c1ccccc1 (stereo unspecified)	-0.949	2.1	+	-5.8	0.0
CCSc1nnc(-c2ccc(Cl)cc2)c2ccccc12	-0.892	26.2	i	-21.6	-0.1
CC(=C\C(=O)O)/C(=C/c1ccc(C)o1)C(=O)O	0.202	0.0	i	-12.2	-0.3
CCCCN1C(=O)Cc2c1nc(N)c1c(N)nc(N(CCC)CCC)c(C#N)c21	-1.38	1.8	+	-5.0	4.0
Cn1nc(-c2ccc(Cl)cc2)c2cc(C(=O)NCCCN3CCCC3)sc21	0.478	-2.5	+	-13.7	63.5
CCCCN(CCCC)c1nc2ccccc2nc1C(C#N)C(=O)NCCCOC (stereo unspecified)	0.52	0.0	+	-20.3	1.2
Cc1ccc2nc(NCc3ccccc3)[nH]c2c1	0.432	-9.3	+	-15.1	-0.4
CCCCC(CCCC)=N/N=C/c1c(O)n(CC)c2cc(C3=NNC(=O)CC3)ccc12	0.174	-2.7	+	-11.7	0.9
CCCN1C(=O)c2cccc3c(N4CCCCC4)ccc(c23)C1=O	0.786	2.4	+	-50.4	0.3
CCOc1ccc(C(=O)CCN2CCCCC2)cc1	-0.16	1.7	i	2.2	0.9
O=C(NNC(=O)c1cccc(O)c1)Nc1ccc([N+](=O)[O-])cc1	-0.317	1.0	i	-2.4	1.0
COc1ccc2nc(NCc3ccccc3)[nH]c2c1	-0.295	-4.2	i	-9.9	1.1
O=C(O)c1cccnc1Sc1ccc(Cl)cc1	0.149	1.0	+	-16.5	-2.0
CC(C)c1nnc(NC(=O)CCC(=O)N2CCN(c3ccccn3)CC2)s1	0.415	-1.0	i	1.0	36.4
Cc1ccc(NC(=O)c2cc(N3C(=O)CCC3=O)ccc2N2CCOCC2)cc1	1.59	0.8	+	-3.8	-1.5
COc1ccc(/C=C(\C#N)C(=O)OCC(=O)Nc2ccc(-c3nc4ccc(C)cc4s3)cc2)cc1	-0.0902	-0.5	i	-52.5	1.2
